Source: ChEMBL document CHEMBL2401663, “(Biphenyl-4-yl)methylammonium chlorides: potent anticonvulsants that modulate Na+ currents” (J Med Chem, 2013)

Legend:
[1] = Toxicity in po dosed albino Sprague-Dawley rat assessed as behavioral toxicity after 0.25 to 4 hrs; format: organism-based; details: in vivo
In short: (§1)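 Male albino Sprague-Dawley rats dosed ip or orally, scored for behavioral toxicity (neurological impairment). TD50 is in mg/kg, taken at the time of peak effect.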

[2] = system: Rattus norvegicus; assay: Anticonvulsant activity against po dosed albino Sprague-Dawley rat after 0.25 to 4 hrs by maximal electroshock seizure test; format: functional
In short: (§2)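 Male albino Sprague-Dawley rats dosed ip or orally under the NIH Anticonvulsant Screening Program, tested by maximal electroshock seizure.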

[3] = Toxicity in ip dosed albino Sprague-Dawley rat assessed as behavioral toxicity after 0.25 to 4 hrs; format: organism-based; details: in vivo; in short: as §1
[4] = system: Rattus norvegicus; assay: Anticonvulsant activity against ip dosed albino Sprague-Dawley rat after 0.25 to 4 hrs by maximal electroshock seizure test; format: functional; in short: as §2
[5] = Toxicity in ip dosed albino CF1 mouse after 0.25 to 4 hrs by rotorod test; format: organism-based; details: in vivo
[6] = system: Mus musculus; assay: Anticonvulsant activity against ip dosed albino CF1 mouse after 0.25 to 4 hrs by subcutaneous pentylenetetrazol test; format: functional
[7] = system: Mus musculus; assay: Anticonvulsant activity against ip dosed albino CF1 mouse after 2 hrs by 6 Hz psychomotor seizure test; format: functional
[8] = system: Mus musculus; assay: Anticonvulsant activity against ip dosed albino CF1 mouse after 0.5 to 2 hrs by maximal electroshock seizure test; format: functional
[9] = system: Rattus norvegicus; assay: Anticonvulsant activity against ip dosed albino Sprague-Dawley rat after 0.25 to 2 hrs by maximal electroshock seizure test; format: functional; in short: as §2
[10] = system: Mus musculus; assay: Toxicity in ip dosed albino CF1 mouse after […] by rotorod test; format: organism-based; details: in vivo
[11] = system: Mus musculus; assay: Anticonvulsant activity against ip dosed albino CF1 mouse after […] by subcutaneous pentylenetetrazol test; format: functional
[12] = system: Mus musculus; assay: Anticonvulsant activity against ip dosed albino CF1 mouse after 0.25 to 1 hr by 6 Hz psychomotor seizure test; format: functional
[13] = system: Mus musculus; assay: Anticonvulsant activity against ip dosed albino CF1 mouse after […] by maximal electroshock seizure test; format: functional
[14] = system: Rattus norvegicus; assay: Anticonvulsant activity against po dosed albino Sprague-Dawley rat after 5 hrs by maximal electroshock seizure test; format: functional
In short: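 Male albino Sprague-Dawley rats given compound orally under the NIH Anticonvulsant Screening Program, then challenged by maximal electroshock.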

[15] = system: Mus musculus; assay: Anticonvulsant activity against ip dosed albino CF1 mouse after 1 hr by maximal electroshock seizure test; format: functional
[16] = system: Rattus norvegicus; assay: Anticonvulsant activity against ip dosed albino Sprague-Dawley rat after […] by maximal electroshock seizure test; format: functional
[17] = system: Mus musculus; assay: Anticonvulsant activity against ip dosed albino CF1 mouse after 2 hrs by subcutaneous pentylenetetrazol test; format: functional; details: albino CF1, 2 h
[18] = system: Mus musculus; assay: Anticonvulsant activity against ip dosed albino CF1 mouse after 1 hr by 6 Hz psychomotor seizure test; format: functional
[19] = system: Mus musculus; assay: Anticonvulsant activity against ip dosed albino CF1 mouse after 0.25 to 4 hrs by maximal electroshock seizure test; format: functional
[20] = system: Rattus norvegicus; assay: Anticonvulsant activity against po dosed albino Sprague-Dawley rat […] by maximal electroshock seizure test; format: functional; in short: as §2
[21] = Inhibition of Na+ channel in mouse CAD cells assessed as slow inactivation by whole cell voltage clamp technique; format: cell-based
In short: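 CAD cells (Ham's F12/EMEM, 8% FBS, 37 °C, 5% CO2) by whole-cell voltage clamp at room temperature. Na+ channel slow inactivation measured at −50 mV; IC50 is the concentration at which half of the channels reach a slow-inactivated state.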

[22] = Toxicity in po dosed albino Sprague-Dawley rat assessed as behavioral toxicity; format: organism-based; details: in vivo
In short: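 Neurological impairment was scored as behavioral toxicity in male albino Sprague-Dawley rats dosed orally, NIH Anticonvulsant Screening Program. The median impairing dose (TD50, mg/kg) was taken at the time of peak effect.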

`Cl.NCc1ccc(-c2ccc(OC(F)(F)F)cc2)cc1` gave a TD50 [1] greater than 30 mg/kg, an ED50 [2] greater than 30 mg/kg and a TD50 [3] greater than 30 mg/kg. It also gave an ED50 [4] greater than 30 mg/kg, a TD50 [5] greater than 50 mg/kg and an ED50 [6] greater than 50 mg/kg. The ED50 [7] was less than 100 mg/kg and the ED50 [8] was 50 mg/kg.

For `Cl.NCc1ccc(-c2ccccc2OC(F)(F)F)cc1`, the TD50 [1] was greater than 30 mg/kg, the ED50 [2] was greater than 30 mg/kg and the TD50 [3] was greater than 30 mg/kg. The ED50 [9] was less than 30 mg/kg, the TD50 [10] was 72 mg/kg and the ED50 [11] was greater than 120 mg/kg. For the same compound, the ED50 [12] was less than 50 mg/kg and the ED50 [13] was 40 mg/kg.

With `CCCC(CCC)C(=O)O` [VALPROIC ACID] the ED50 [13] was 270 mg/kg.

With `CCC1(c2ccccc2)C(=O)NC(=O)NC1=O` [PHENOBARBITAL] the ED50 [14] was 9.1 mg/kg and the ED50 [15] was 22 mg/kg.

`Cl.NCc1ccc(-c2cccc(F)c2)cc1` showed a TD50 [1] greater than 30 mg/kg, an ED50 [2] greater than 30 mg/kg and a TD50 [3] greater than 65 mg/kg. It also gave an ED50 [16] of 65 mg/kg, a TD50 [5] greater than 100 mg/kg and an ED50 [17] of 50 mg/kg. For the same compound, the ED50 [18] was 50 mg/kg and the ED50 [19] was greater than 50 mg/kg.

Compound `O=C1NC(=O)C(c2ccccc2)(c2ccccc2)N1` [PHENYTOIN] has an ED50 [20] of 30 mg/kg.

Work on `COC[C@@H](NC(C)=O)C(=O)NCc1ccccc1` [LACOSAMIDE] yielded an IC50 [21] of 85 µM and a TD50 [22] greater than 500 mg/kg.
